test system: MCF7; assay: Growth inhibition of human MCF7 cells assessed as cell growth at 100 uM incubated for 48 hrs by sulforhodamine B assay relative to control; assay type: functional; conditions: read-out: Activity

SMILES | growth at 100 µM
Cc1cc(C)c(NC(=O)c2sc3nc4c(cc3c2N)CN(Cc2ccccc2)CC4)c(C)c1 | -8%

test system: SR; assay: Growth inhibition of human SR cells incubated for 48 hrs by sulforhodamine B assay; assay type: functional; conditions: not given
Method in brief: (§1)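 NCI DTP 60-line human tumour panel. Dose-response curves were run only for ligands active in the initial 10 µM screen. GI50 (concentration giving 50% of maximal inhibition of proliferation) and TGI (concentration giving total growth inhibition) were derived from these curves.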

SMILES | GI50 | LC50 | TGI
Cc1cc(C)c(NC(=O)c2sc3nc4c(cc3c2N)CN(Cc2ccccc2)CC4)c(C)c1 | 1.83 µM | > 100 µM | 10.7 µM

test system: HCT-116; assay: Growth inhibition of human HCT-116 cells assessed as cell growth at 1 uM incubated for 48 hrs by sulforhodamine B assay relative to control; assay type: functional; conditions: read-out: Activity

SMILES | growth at 1 µM
Cc1cc(C)c(NC(=O)c2sc3nc4c(cc3c2N)CN(Cc2ccccc2)CC4)c(C)c1 | 79%

test system: PC-3; assay: Growth inhibition of human PC-3 cells assessed as cell growth at 0.1 uM incubated for 48 hrs by sulforhodamine B assay relative to control; assay type: functional; conditions: read-out: Activity

SMILES | growth at 0.1 µM
Cc1cc(C)c(NC(=O)c2sc3nc4c(cc3c2N)CN(Cc2ccccc2)CC4)c(C)c1 | 93%

test system: M14; assay: Growth inhibition of human M14 cells assessed as cell growth at 1 uM incubated for 48 hrs by sulforhodamine B assay relative to control; assay type: functional; conditions: read-out: Activity

SMILES | growth at 1 µM
Cc1cc(C)c(NC(=O)c2sc3nc4c(cc3c2N)CN(Cc2ccccc2)CC4)c(C)c1 | 78%

test system: HOP-92; assay: Growth inhibition of human HOP-92 cells assessed as cell growth at 0.1 uM incubated for 48 hrs by sulforhodamine B assay relative to control; assay type: functional; conditions: read-out: Activity

SMILES | growth at 0.1 µM
Cc1cc(C)c(NC(=O)c2sc3nc4c(cc3c2N)CN(Cc2ccccc2)CC4)c(C)c1 | 70%

test system: HCC 2998; assay: Growth inhibition of human HCC 2998 cells assessed as cell growth at 100 uM incubated for 48 hrs by sulforhodamine B assay relative to control; assay type: functional; conditions: read-out: Activity
Method in brief: (§2)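 NCI Developmental Therapeutics Program NCI60 panel. Compounds that were active in the 10 µM one-dose screen went on to dose–response testing. Growth at each concentration is expressed relative to untreated control (100%). GI50 (concentration giving 50% of maximal inhibition of proliferation) and TGI (concentration giving total growth inhibition) were derived from the curves.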

SMILES | growth at 100 µM
Cc1cc(C)c(NC(=O)c2sc3nc4c(cc3c2N)CN(Cc2ccccc2)CC4)c(C)c1 | -21%

test system: OVCAR-4; assay: Growth inhibition of human OVCAR-4 cells assessed as cell growth at 100 uM incubated for 48 hrs by sulforhodamine B assay relative to control; assay type: functional; conditions: read-out: Activity

SMILES | growth at 100 µM
Cc1cc(C)c(NC(=O)c2sc3nc4c(cc3c2N)CN(Cc2ccccc2)CC4)c(C)c1 | 28%

test system: MDA-MB-231; assay: Growth inhibition of human MDA-MB-231 cells assessed as cell growth at 0.1 uM incubated for 48 hrs by sulforhodamine B assay relative to control; assay type: functional; conditions: read-out: Activity

SMILES | growth at 0.1 µM
Cc1cc(C)c(NC(=O)c2sc3nc4c(cc3c2N)CN(Cc2ccccc2)CC4)c(C)c1 | 101%

test system: SK-OV-3; assay: Growth inhibition of human SK-OV-3 cells assessed as cell growth at 0.1 uM incubated for 48 hrs by sulforhodamine B assay relative to control; assay type: functional; conditions: read-out: Activity

SMILES | growth at 0.1 µM
Cc1cc(C)c(NC(=O)c2sc3nc4c(cc3c2N)CN(Cc2ccccc2)CC4)c(C)c1 | 98%

test system: Hs-578T; assay: Growth inhibition of human Hs-578T cells assessed as cell growth at 1 uM incubated for 48 hrs by sulforhodamine B assay relative to control; assay type: functional; conditions: read-out: Activity

SMILES | growth at 1 µM
Cc1cc(C)c(NC(=O)c2sc3nc4c(cc3c2N)CN(Cc2ccccc2)CC4)c(C)c1 | 76%

test system: T47D; assay: Growth inhibition of human T47D cells assessed as cell growth at 1 uM incubated for 48 hrs by sulforhodamine B assay relative to control; assay type: functional; conditions: read-out: Activity

SMILES | growth at 1 µM
Cc1cc(C)c(NC(=O)c2sc3nc4c(cc3c2N)CN(Cc2ccccc2)CC4)c(C)c1 | 77%

test system: LOX IMVI; assay: Growth inhibition of human LOX IMVI cells assessed as cell growth at 1 uM incubated for 48 hrs by sulforhodamine B assay relative to control; assay type: functional; conditions: read-out: Activity

SMILES | growth at 1 µM
Cc1cc(C)c(NC(=O)c2sc3nc4c(cc3c2N)CN(Cc2ccccc2)CC4)c(C)c1 | 99%

test system: MCF7; assay: Growth inhibition of human MCF7 cells incubated for 48 hrs by sulforhodamine B assay; assay type: functional; conditions: not given
Method in brief: (§3)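 NCI60 panel at the NCI Developmental Therapeutics Program. Only compounds active in the 10 µM screen went to dose-response testing. GI50, the concentration giving 50% of maximal inhibition of proliferation, and TGI, the concentration giving total growth inhibition, were derived from the dose-response curves.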

SMILES | GI50 | TGI
Cc1cc(C)c(NC(=O)c2sc3nc4c(cc3c2N)CN(Cc2ccccc2)CC4)c(C)c1 | 1.61 µM | 32.2 µM

same assay, conditions: read-out: LC50 (the source's name)

SMILES | CC50
Cc1cc(C)c(NC(=O)c2sc3nc4c(cc3c2N)CN(Cc2ccccc2)CC4)c(C)c1 | > 100 µM

test system: HCC 2998; assay: Growth inhibition of human HCC 2998 cells assessed as cell growth at 0.1 uM incubated for 48 hrs by sulforhodamine B assay relative to control; assay type: functional; conditions: read-out: Activity; method in brief: as §2

SMILES | growth at 0.1 µM
Cc1cc(C)c(NC(=O)c2sc3nc4c(cc3c2N)CN(Cc2ccccc2)CC4)c(C)c1 | 98%

test system: SF-268; assay: Growth inhibition of human SF-268 cells assessed as cell growth at 1 uM incubated for 48 hrs by sulforhodamine B assay relative to control; assay type: functional; conditions: read-out: Activity

SMILES | growth at 1 µM
Cc1cc(C)c(NC(=O)c2sc3nc4c(cc3c2N)CN(Cc2ccccc2)CC4)c(C)c1 | 92%

test system: RXF 393; assay: Growth inhibition of human RXF 393 cells assessed as cell growth at 1 uM incubated for 48 hrs by sulforhodamine B assay relative to control; assay type: functional; conditions: read-out: Activity

SMILES | growth at 1 µM
Cc1cc(C)c(NC(=O)c2sc3nc4c(cc3c2N)CN(Cc2ccccc2)CC4)c(C)c1 | 78%

test system: CAKI-1; assay: Growth inhibition of human CAKI-1 cells incubated for 48 hrs by sulforhodamine B assay; assay type: functional; conditions: not given; method in brief: as §2

SMILES | GI50 | TGI
Cc1cc(C)c(NC(=O)c2sc3nc4c(cc3c2N)CN(Cc2ccccc2)CC4)c(C)c1 | 2.81 µM | > 100 µM

same assay, conditions: read-out: LC50 (the source's name)

SMILES | CC50
Cc1cc(C)c(NC(=O)c2sc3nc4c(cc3c2N)CN(Cc2ccccc2)CC4)c(C)c1 | > 100 µM

test system: HT-29; assay: Growth inhibition of human HT-29 cells assessed as cell growth at 1 uM incubated for 48 hrs by sulforhodamine B assay relative to control; assay type: functional; conditions: read-out: Activity

SMILES | growth at 1 µM
Cc1cc(C)c(NC(=O)c2sc3nc4c(cc3c2N)CN(Cc2ccccc2)CC4)c(C)c1 | 90%

test system: SNB-75; assay: Growth inhibition of human SNB-75 cells incubated for 48 hrs by sulforhodamine B assay; assay type: functional; conditions: not given; method in brief: as §1

SMILES | GI50 | LC50 | TGI
Cc1cc(C)c(NC(=O)c2sc3nc4c(cc3c2N)CN(Cc2ccccc2)CC4)c(C)c1 | 2.35 µM | > 100 µM | 11 µM

test system: NCI-H23; assay: Growth inhibition of human NCI-H23 cells assessed as cell growth at 0.1 uM incubated for 48 hrs by sulforhodamine B assay relative to control; assay type: functional; conditions: read-out: Activity

SMILES | growth at 0.1 µM
Cc1cc(C)c(NC(=O)c2sc3nc4c(cc3c2N)CN(Cc2ccccc2)CC4)c(C)c1 | 103%

test system: OVCAR-8; assay: Growth inhibition of human OVCAR-8 cells assessed as cell growth at 1 uM incubated for 48 hrs by sulforhodamine B assay relative to control; assay type: functional; conditions: read-out: Activity

SMILES | growth at 1 µM
Cc1cc(C)c(NC(=O)c2sc3nc4c(cc3c2N)CN(Cc2ccccc2)CC4)c(C)c1 | 91%

test system: MDA-MB-435; assay: Growth inhibition of human MDA-MB-435 cells incubated for 48 hrs by sulforhodamine B assay; assay type: functional; conditions: not given; method in brief: as §3

SMILES | GI50 | TGI
Cc1cc(C)c(NC(=O)c2sc3nc4c(cc3c2N)CN(Cc2ccccc2)CC4)c(C)c1 | 0.399 µM | 4.38 µM

same assay, conditions: read-out: LC50 (the source's name)

SMILES | CC50
Cc1cc(C)c(NC(=O)c2sc3nc4c(cc3c2N)CN(Cc2ccccc2)CC4)c(C)c1 | 68.9 µM

test system: NCI-H226; assay: Growth inhibition of human NCI-H226 cells assessed as cell growth at 0.01 uM incubated for 48 hrs by sulforhodamine B assay relative to control; assay type: functional; conditions: read-out: Activity

SMILES | growth at 0.01 µM
Cc1cc(C)c(NC(=O)c2sc3nc4c(cc3c2N)CN(Cc2ccccc2)CC4)c(C)c1 | 92%

test system: CCRF-CEM; assay: Growth inhibition of human CCRF-CEM cells assessed as cell growth at 0.01 uM incubated for 48 hrs by sulforhodamine B assay relative to control; assay type: functional; conditions: read-out: Activity; method in brief: as §2

SMILES | growth at 0.01 µM
Cc1cc(C)c(NC(=O)c2sc3nc4c(cc3c2N)CN(Cc2ccccc2)CC4)c(C)c1 | 100%

test system: RXF 393; assay: Growth inhibition of human RXF 393 cells assessed as cell growth at 0.1 uM incubated for 48 hrs by sulforhodamine B assay relative to control; assay type: functional; conditions: read-out: Activity

SMILES | growth at 0.1 µM
Cc1cc(C)c(NC(=O)c2sc3nc4c(cc3c2N)CN(Cc2ccccc2)CC4)c(C)c1 | 89%

test system: OVCAR-5; assay: Growth inhibition of human OVCAR-5 cells incubated for 48 hrs by sulforhodamine B assay; assay type: functional; conditions: not given; method in brief: as §1

SMILES | GI50 | TGI
Cc1cc(C)c(NC(=O)c2sc3nc4c(cc3c2N)CN(Cc2ccccc2)CC4)c(C)c1 | 12.5 µM | > 100 µM

same assay, conditions: read-out: LC50 (the source's name)

SMILES | CC50
Cc1cc(C)c(NC(=O)c2sc3nc4c(cc3c2N)CN(Cc2ccccc2)CC4)c(C)c1 | > 100 µM

test system: MDA-MB-435; assay: Growth inhibition of human MDA-MB-435 cells assessed as cell growth at 100 uM incubated for 48 hrs by sulforhodamine B assay relative to control; assay type: functional; conditions: read-out: Activity

SMILES | growth at 100 µM
Cc1cc(C)c(NC(=O)c2sc3nc4c(cc3c2N)CN(Cc2ccccc2)CC4)c(C)c1 | -58%

test system: T47D; assay: Growth inhibition of human T47D cells assessed as cell growth at 0.1 uM incubated for 48 hrs by sulforhodamine B assay relative to control; assay type: functional; conditions: read-out: Activity

SMILES | growth at 0.1 µM
Cc1cc(C)c(NC(=O)c2sc3nc4c(cc3c2N)CN(Cc2ccccc2)CC4)c(C)c1 | 93%

test system: SK-MEL-5; assay: Growth inhibition of human SK-MEL-5 cells assessed as cell growth at 0.1 uM incubated for 48 hrs by sulforhodamine B assay relative to control; assay type: functional; conditions: read-out: Activity

SMILES | growth at 0.1 µM
Cc1cc(C)c(NC(=O)c2sc3nc4c(cc3c2N)CN(Cc2ccccc2)CC4)c(C)c1 | 93%

test system: SK-MEL-28; assay: Growth inhibition of human SK-MEL-28 cells assessed as cell growth at 0.01 uM incubated for 48 hrs by sulforhodamine B assay relative to control; assay type: functional; conditions: read-out: Activity

SMILES | growth at 0.01 µM
Cc1cc(C)c(NC(=O)c2sc3nc4c(cc3c2N)CN(Cc2ccccc2)CC4)c(C)c1 | 97%

test system: HCT-116; assay: Growth inhibition of human HCT-116 cells assessed as cell growth at 0.1 uM incubated for 48 hrs by sulforhodamine B assay relative to control; assay type: functional; conditions: read-out: Activity

SMILES | growth at 0.1 µM
Cc1cc(C)c(NC(=O)c2sc3nc4c(cc3c2N)CN(Cc2ccccc2)CC4)c(C)c1 | 97%

test system: U-251; assay: Growth inhibition of human U-251 cells assessed as cell growth at 0.1 uM incubated for 48 hrs by sulforhodamine B assay relative to control; assay type: functional; conditions: read-out: Activity

SMILES | growth at 0.1 µM
Cc1cc(C)c(NC(=O)c2sc3nc4c(cc3c2N)CN(Cc2ccccc2)CC4)c(C)c1 | 96%

test system: OVCAR-8; assay: Growth inhibition of human OVCAR-8 cells incubated for 48 hrs by sulforhodamine B assay; assay type: functional; conditions: not given; method in brief: as §1

SMILES | GI50 | TGI
Cc1cc(C)c(NC(=O)c2sc3nc4c(cc3c2N)CN(Cc2ccccc2)CC4)c(C)c1 | 4.72 µM | > 100 µM

same assay, conditions: read-out: LC50 (the source's name)

SMILES | CC50
Cc1cc(C)c(NC(=O)c2sc3nc4c(cc3c2N)CN(Cc2ccccc2)CC4)c(C)c1 | > 100 µM

test system: SK-MEL-28; assay: Growth inhibition of human SK-MEL-28 cells incubated for 48 hrs by sulforhodamine B assay; assay type: functional; conditions: not given; method in brief: as §1

SMILES | GI50 | LC50 | TGI
Cc1cc(C)c(NC(=O)c2sc3nc4c(cc3c2N)CN(Cc2ccccc2)CC4)c(C)c1 | 6.97 µM | > 100 µM | 40.4 µM

— ChEMBL document CHEMBL4715736, “Identification of anticancer agents based on the thieno[2,3-b]pyridine and 1H-pyrazole molecular scaffolds” (2016)
